Assay outcomes from PubChem.
NR2E3 ag-1: agonists of human NR2E3 nuclear receptor. Q9Y5X4. CHO-S Gal4-NCOR/VP16-NR2E3 two-hybrid, luciferase. inhibition of corepressor binding, % at 3.98 µM. hit rate 0.35% among 360,000. AID 602229;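 active = inhibition above the mean of all tested compounds plus 3 SD, cut at about 70% in these data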;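 also: 0% = DMSO with NR2E3 transfected cells and 100% = cells lacking NR2E3 construct; higher means lower luciferase signal from less NR2E3 corepressor binding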
Target sequence (Q9Y5X4 whole entry, looked up, the tested form may be a part): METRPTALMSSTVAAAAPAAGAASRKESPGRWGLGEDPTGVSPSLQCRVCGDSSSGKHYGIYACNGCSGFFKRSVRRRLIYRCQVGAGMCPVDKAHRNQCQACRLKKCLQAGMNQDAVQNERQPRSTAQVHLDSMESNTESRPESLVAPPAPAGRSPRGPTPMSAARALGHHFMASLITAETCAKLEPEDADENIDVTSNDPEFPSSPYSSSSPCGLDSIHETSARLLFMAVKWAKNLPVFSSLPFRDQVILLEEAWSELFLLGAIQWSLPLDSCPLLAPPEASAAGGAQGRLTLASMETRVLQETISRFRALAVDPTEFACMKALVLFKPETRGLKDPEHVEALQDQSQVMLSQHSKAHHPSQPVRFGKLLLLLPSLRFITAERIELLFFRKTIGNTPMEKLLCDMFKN
bovine MsrA act: activates bovine MsrA enzyme | activation, % at 10.6 µM | hit rate 0.3% among 360,000 | AID 602163 | purified bovine MsrA, absorbance read-out; in the data active = activation above about 7.5%;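 also: 0% = vehicle and 100% = reference activator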
MsrA inhibitor: inhibits bovine methionine sulfoxide reductase A; hit rate 0.75% among 360,000; inhibition, % at 15.5 µM; purified bovine MsrA, absorbance read-out; in the data active = inhibition above about 4.5%;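 also: 0% = vehicle wells with enzyme and 100% = reference inhibitor wells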
NadD inh: NadD (S. aureus) enzyme inhibition. hit rate 0.78% among 360,000. inhibition, % at 20 µM. purified NadD enzyme, colorimetric absorbance read-out; in the data active = inhibition above about 26%
NR2E3 ag-2: activates human photoreceptor nuclear receptor NR2E3; GST-NR2E3/biotin-RetCOR TR-FRET, 1536-well; inhibition of corepressor binding, % at 4.78 µM; hit rate 0.12% among 320,000; AID 2300;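 active = percent inhibition above the cutoff of mean plus 3 SD of all tested compounds, set per screening campaign, cut at about 20% in these data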;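 also: 0% = DMSO wells and 100% = biotin wells as full block of FRET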
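System: GST-tagged NR2E3 plus biotinylated RetCOR corepressor; Buffer or medium: pH 7.5 Tris-based buffer; Probe or stimulus: RetCOR corepressor, biotinylated, 7 nM; Doses: compound at 4.8 µM, single dose; Schedule: 5 h incubation at 4 °C; Technique: time-resolved FRET; Evaluation: percent inhibition of TR-FRET ratio; Replication: one well per compound, singlicate testing.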
GalR3 antag: antagonists of human GalR3; HEK293 GalR3-CNG cAMP membrane potential fluorescence; galR3 body fused to GalR1 C-terminus; inhibition, % at 3 µM; hit rate 0.44% among 360,000; AID 651719;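 active = inhibition above the screen-wide average plus 3 SD, cut at about 13% in these data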;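 also: forskolin and galanin both at EC90 stimulate the cells; cAMP rise reported by CNG channel membrane potential dye signal; 0% = forskolin plus galanin with DMSO and 100% = forskolin alone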
Target sequence (O60755 1-299 limits assumed): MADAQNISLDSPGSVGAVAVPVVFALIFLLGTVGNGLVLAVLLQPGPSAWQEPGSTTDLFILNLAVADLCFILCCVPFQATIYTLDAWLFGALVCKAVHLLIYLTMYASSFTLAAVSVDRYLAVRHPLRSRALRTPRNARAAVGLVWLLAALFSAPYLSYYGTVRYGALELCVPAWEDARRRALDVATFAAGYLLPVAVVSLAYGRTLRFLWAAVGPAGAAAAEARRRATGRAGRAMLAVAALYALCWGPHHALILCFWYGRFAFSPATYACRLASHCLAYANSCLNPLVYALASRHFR
An asterisk follows results filed as active; ! = not confirmed by another sample. This is a sample that favours compounds with a hit; in the whole collection about 2.5% have one here.

What do the screens show for `COc1cc2c(cc1NC(=O)CN(C)Cc1ccc(OC)c(OC)c1)oc1ccccc12`?
NR2E3 ag-1: -20.9; bovine MsrA act: -7.1; MsrA inhibitor: 4.6*; NadD inh: -2.9; NR2E3 ag-2: 5.3; GalR3 antag: -1.8

What do the screens show for `COc1ccc2c(c1)c(=O)oc1cc(OCC(=O)N3CCc4ccccc4C3)ccc12`?
NR2E3 ag-1: -0.8; bovine MsrA act: -1.7; MsrA inhibitor: -1.8; NadD inh: 33.1*; NR2E3 ag-2: 3.9; GalR3 antag: -2.0

What do the screens show for `COc1ccc(C(=O)O)cc1S(=O)(=O)N(C)CCc1ccccn1`?
NR2E3 ag-1: 7.8; bovine MsrA act: -7.8; MsrA inhibitor: 0.2; NadD inh: -8.5; NR2E3 ag-2: -0.2; GalR3 antag: -1.8

How did C#CCn1c(=NC(=O)c2ccc(S(=O)(=O)N3CCc4ccccc4C3)cc2)sc2cc(S(N)(=O)=O)ccc21 do in these assays?
NR2E3 ag-1: -18.6; bovine MsrA act: -2.4; NadD inh: 47.4*; NR2E3 ag-2: 15.7

How did CCSc1nnc(N)s1 do in these assays?
NR2E3 ag-1: 5.2; bovine MsrA act: -11.0; MsrA inhibitor: -1.1; NadD inh: 1.7; NR2E3 ag-2: -1.0; GalR3 antag: -4.0

How did COc1ccc(OC)c(NC(=O)Cc2ccc(NC3=NC4CS(=O)(=O)CC4S3)cc2)c1 (stereo unspecified) do in these assays?
NR2E3 ag-1: -0.7; bovine MsrA act: 0.3; MsrA inhibitor: 0.1; NadD inh: 2.5; NR2E3 ag-2: -2.9

Results for COC(=O)CCC/C=C1/SCC(NC(=O)c2ccccc2)C1=O (stereo unspecified) ?
NR2E3 ag-1: -25.1; bovine MsrA act: -1.9; MsrA inhibitor: 0.9; NadD inh: 11.5; NR2E3 ag-2: 0.7; GalR3 antag: 12.9*

Results for O=C1NC(=Nc2ccccc2)S/C1=C\c1cccn1-c1ccccc1 ?
NR2E3 ag-1: -218.0; bovine MsrA act: 0.6; MsrA inhibitor: -0.2; NadD inh: 37.9*; NR2E3 ag-2: 0.6; GalR3 antag: -7.6

What do the screens show for `CCOC(=O)/C(=C\c1ccc(Cl)cc1)c1nc2sc(C)c(C)c2c(=O)[nH]1`?
NR2E3 ag-1: 13.5; bovine MsrA act: -7.0; MsrA inhibitor: 0.7; NadD inh: 5.1; NR2E3 ag-2: 0.8; GalR3 antag: 13.5*

How did CC(/C=C(\NC(=O)c1ccccc1)C(=O)N=Nc1c(O)[nH]c2ccc(C)cc12)=C\c1ccccc1 do in these assays?
NR2E3 ag-1: 10.7; bovine MsrA act: -8.3; MsrA inhibitor: 0.4; NadD inh: 38.6*; NR2E3 ag-2: 2.5; GalR3 antag: 0.0

Results for CCCCC(=O)N1CCCC(c2nc3c(nnn3Cc3cc(C)ccc3C)c(=O)[nH]2)C1 (stereo unspecified) ?
NR2E3 ag-1: -17.1; bovine MsrA act: 2.6; MsrA inhibitor: -0.8; NadD inh: -4.7; NR2E3 ag-2: -1.8; GalR3 antag: -4.7

Results for CCCOc1ccc(C(=O)NC(=S)NCc2cccnc2)cc1 ?
NR2E3 ag-1: -33.3; bovine MsrA act: -1.9; MsrA inhibitor: -1.1; NadD inh: -7.6; NR2E3 ag-2: 4.3; GalR3 antag: -5.8

How did Cc1ccc(S(=O)(=O)N2CCN(C(=O)Cc3ccccc3)CC2)cc1C do in these assays?
NR2E3 ag-1: 23.8; bovine MsrA act: -0.7; MsrA inhibitor: 0.8; NadD inh: 3.2; NR2E3 ag-2: 4.0; GalR3 antag: -6.8

Results for Cc1nc2ccccc2nc1OCC(=O)NCc1ccc2c(c1)OCO2 ?
NR2E3 ag-1: 8.0; bovine MsrA act: -13.2; MsrA inhibitor: 0.9; NadD inh: 0.8; NR2E3 ag-2: 0.1; GalR3 antag: 0.7

Results for CCCOc1cccc(C(=O)N/N=C/c2ccoc2)c1 ?
NR2E3 ag-1: -10.2; bovine MsrA act: -5.1; MsrA inhibitor: -0.5; NadD inh: -5.0; NR2E3 ag-2: 2.8; GalR3 antag: -1.9

Results for O=C(N/N=C/c1cc([N+](=O)[O-])ccc1O)c1ccc(COc2ccc3c(c2)CCC3)o1 ?
NR2E3 ag-1: -158.7; bovine MsrA act: -5.3; MsrA inhibitor: 0.3; NadD inh: 52.0*; GalR3 antag: 8.8

Results for CCOC(=O)/C(=N\Nc1ccc(Br)cc1)N1CC(C)OC(C)C1 (stereo unspecified) ?
NR2E3 ag-1: 76.6*; bovine MsrA act: -2.6; NadD inh: 5.3; NR2E3 ag-2: -0.4

Results for CCn1c(SCC(=O)Nc2ccc3c(c2)c2ccccc2n3CC)nnc1-c1ccco1 ?
NR2E3 ag-1: -25.8; bovine MsrA act: 3.3; MsrA inhibitor: 0.1; NadD inh: 62.8*; NR2E3 ag-2: 0.1; GalR3 antag: -10.9

Results for Cc1c(NC(=O)c2cccs2)cccc1NC(=O)c1cccs1 ?
NR2E3 ag-1: -15.7; bovine MsrA act: -7.6; MsrA inhibitor: 0.6; NadD inh: -2.2; GalR3 antag: -2.0

How did Oc1ccc2ccccc2c1/C=N/Nc1nnc(-c2ncc[nH]2)c2ccccc12 do in these assays?
NR2E3 ag-1: -44.8; bovine MsrA act: -2.5; MsrA inhibitor: 0.8; NadD inh: 50.8*; NR2E3 ag-2: -4.5; GalR3 antag: -5.5

How did CCCCC1(C)OC(=O)C(=Cc2ccc(N(CC)CC)cc2)C(=O)O1 (stereo unspecified) do in these assays?
NR2E3 ag-1: -9.8; bovine MsrA act: -5.4; MsrA inhibitor: 5.2*; NadD inh: 13.7; NR2E3 ag-2: 0.6; GalR3 antag: -1.4

What do the screens show for `CCOC(=O)C1CCN(S(=O)(=O)c2cc(Br)cc3c2N(C(=O)C2CC2)CC3)CC1`?
NR2E3 ag-1: 16.0; bovine MsrA act: -10.5; MsrA inhibitor: -0.5; NadD inh: -2.0; NR2E3 ag-2: 1.5; GalR3 antag: -5.3

Results for c1ccc(Oc2nc(Oc3ccccc3)nc(N3CCOCC3)n2)cc1 ?
NR2E3 ag-1: -7.1; bovine MsrA act: -3.7; MsrA inhibitor: -0.5; NadD inh: 1.8; NR2E3 ag-2: 5.1; GalR3 antag: -1.7

Results for CC(=O)Nc1ccc(S(=O)(=O)NCc2ccc3c(c2)cc(C)n3C)cc1 ?
NR2E3 ag-1: -13.0; bovine MsrA act: -0.5; MsrA inhibitor: 1.6; NadD inh: 18.8; NR2E3 ag-2: 3.3

Results for Cc1ccc(NC(=O)CN2C(=O)S/C(=C/c3ccc(-c4cc(C(=O)O)ccc4C)o3)C2=O)cc1C ?
NR2E3 ag-1: -14.9; bovine MsrA act: -8.6; MsrA inhibitor: 0.8; NadD inh: 50.3*; NR2E3 ag-2: 9.6; GalR3 antag: -2.9

What do the screens show for `Nc1c(C(=O)NC2CC2)sc2nc3c(c(-c4ccco4)c12)CC/C3=C/c1ccco1`?
NR2E3 ag-1: 2.9; bovine MsrA act: -9.1; NadD inh: 93.3*; NR2E3 ag-2: 7.9

Results for NC(=O)N/N=C/C=C/c1ccccc1 ?
NR2E3 ag-1: -18.7; bovine MsrA act: -1.6; MsrA inhibitor: 0.8; NadD inh: -4.0; NR2E3 ag-2: -4.0; GalR3 antag: -4.7

Results for O=C(O)c1ccccc1-c1c2cc(I)c(=O)c(I)c-2oc2c(I)c(O)c(I)cc12 ?
NR2E3 ag-1: 5.6; bovine MsrA act: -7.2; MsrA inhibitor: 2.1; NadD inh: 28.5*!; NR2E3 ag-2: inactive; GalR3 antag: -7.3
